37 sequences from the array DNA melting data of Ke et al. (doi:10.1101/2024.01.08.574731) can be followed below.

A short description of data set [1]: folding enthalpy; higher = less favourable; fluorescence melt of hairpins on a sequencing array, two-state fit. As to conditions: sodium 0.088 M. The gist of the method:
(§1)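 Cy3 fluorescence of library hairpins on a sequenced MiSeq flow cell, with annealed Cy3 and quencher oligos, was imaged in 50 mM Na-HEPES pH 8.0, 25 mM NaCl in 2.5 °C steps up to 60 °C. Signals were normalised to pre-quench Cy3 and to control variants. Melting temperature and folding enthalpy came from bootstrapped two-state fits, inverse-variance combined over four replicates. Fitted temperatures were raised by 9.35 °C to match UV melts.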

The nature of data set [2]: melting temperature; fluorescence melt of hairpins on a sequencing array, two-state fit, raised by 9.35 °C to match UV melts. The settings on record: sodium 0.088 M. The gist of the method: as §1

Consider GGAGTTGAAAAACTCC ((((((....)))))), for which the folding enthalpy in data set [1] was -36.2 kcal/mol. The Tm in data set [2] is 55.7 °C.

For the sequence GATCCAGATGTGGATC ((((((....)))))), the folding enthalpy in data set [1] was -35.4 kcal/mol. The Tm in data set [2] was found to be 51.1 °C.

For the sequence GATCGCTTGTGCGATC ((((((....)))))), in data set [1], the folding enthalpy was -21.5 kcal/mol. For the same sequence, in data set [2], the Tm came to 68 °C.

On to GTAAGAGGAAACTCTTAC (((((((....))))))), for which, in data set [1], the folding enthalpy was -42.2 kcal/mol. Moreover, the Tm in data set [2] worked out at 51 °C.

On to GCTCACGAAAGTGCAGC ((((((....))).))), for which the folding enthalpy in data set [1] is -22.9 kcal/mol. In data set [2], the Tm turned out to be 52 °C.

With GATCGACGCCTCGATC ((((((....)))))), in data set [1], the folding enthalpy was -43.6 kcal/mol. In addition, in data set [2], the Tm is 51.6 °C.

On to GTCATCGAAAGATTGGAC ((((((....)))..))), for which the folding enthalpy in data set [1] was -17.7 kcal/mol. For the same sequence, the Tm in data set [2] stood at 30.9 °C.

As to GCGTTGAACGC ((((...)))), the folding enthalpy in data set [1] was -18.2 kcal/mol. Also, the Tm in data set [2] worked out at 54.1 °C.

As to GTTTAGGGAAACTTGAAC (((.(.(....).).))), the folding enthalpy in data set [1] is -13 kcal/mol. Further, in data set [2], the Tm came out at 34.1 °C.

With GCGGAGCGAAAGCCACGC (((..((....))..))), the folding enthalpy in data set [1] was -15.7 kcal/mol. Besides, in data set [2], the Tm was determined as 58.4 °C.

Regarding GGAATGCGAAAGCATCC (((.(((....)))))), in data set [1], the folding enthalpy was -15.9 kcal/mol. Further, in data set [2], the Tm was determined as 55.5 °C.

Take GCACACGAAAGTGCTTGC ((((((....)))..))): in data set [1], the folding enthalpy was -20.8 kcal/mol. Besides, the Tm in data set [2] was found to be 53.6 °C.

Regarding GATGGGGGAAACTCCATC (((((.(....).))))), the folding enthalpy in data set [1] is -32.9 kcal/mol. For the same sequence, the Tm in data set [2] is 49.2 °C.

With GTGCTTGGAAACAAACAC (((.(((....))).))), in data set [1], the folding enthalpy was -28.9 kcal/mol. Also, the Tm in data set [2] stood at 39.1 °C.

For the sequence GCGATCCATCGC ((((....)))), the folding enthalpy in data set [1] is -27.3 kcal/mol. For the same sequence, in data set [2], the Tm is 57.2 °C.

Turning to GGTCTCGGAAACAAGACC (((((.(....).))))), in data set [1], the folding enthalpy was -31.8 kcal/mol. The Tm in data set [2] came out at 41.9 °C.

Take GTAGTATCGAAAGATTAC (((..(((....)))))): the folding enthalpy in data set [1] was -12.9 kcal/mol. Moreover, the Tm in data set [2] was 26.1 °C.

For GATCTCGACCGAGATC ((((((....)))))), in data set [1], the folding enthalpy is -51.9 kcal/mol. Further, in data set [2], the Tm was determined as 56.1 °C.

With GATACTGGAAACAGTGTC ((.((((....)))).)), in data set [1], the folding enthalpy was -25.9 kcal/mol. Moreover, in data set [2], the Tm was determined as 44.7 °C.

Consider CGGAACGGAAACGTCCG (((.(((....)))))), for which the folding enthalpy in data set [1] is -30.1 kcal/mol. For the same sequence, in data set [2], the Tm is 47.8 °C.

For CTGGTGAAAACCAG (((((....))))), the folding enthalpy in data set [1] is -20.3 kcal/mol. Further, the Tm in data set [2] was found to be 52.8 °C.

In the case of GTGAAGGGAAACCTTCGC (.(((((....))))).), the folding enthalpy in data set [1] is -25.8 kcal/mol. Also, in data set [2], the Tm came out at 50.2 °C.

With GCATGTGAAAACATGC ((((((....)))))), in data set [1], the folding enthalpy is -38.3 kcal/mol. For the same sequence, the Tm in data set [2] turned out to be 64 °C.

GACCATGAAAATGGTC ((((((....)))))): the folding enthalpy in data set [1] is -36.9 kcal/mol. Further, the Tm in data set [2] amounted to 61.8 °C.

In the case of GATCATAACGATGATC ((((((....)))))), the folding enthalpy in data set [1] was -31.5 kcal/mol. Also, the Tm in data set [2] worked out at 45.9 °C.

Regarding GGGAAAGGAAACTCTCCC ((((.((....)).)))), the folding enthalpy in data set [1] is -17.2 kcal/mol. Besides, in data set [2], the Tm was determined as 30.2 °C.

Consider GAGTCCGGAAACGAACTC ((((.((....)).)))), for which the folding enthalpy in data set [1] is -34.6 kcal/mol. The Tm in data set [2] came out at 41.7 °C.

Turning to GAGTGAGGAAACTCGCTC (((.(((....))).))), the folding enthalpy in data set [1] was -49.6 kcal/mol. Further, the Tm in data set [2] stood at 50.6 °C.

Consider GACAAGGGAAACTTTGTC (((((.(....).))))), for which the folding enthalpy in data set [1] was -27.1 kcal/mol. Further, the Tm in data set [2] was found to be 36.9 °C.

In the case of GATCCTGGTAAGGATC ((((((....)))))), in data set [1], the folding enthalpy is -41.8 kcal/mol. The Tm in data set [2] turned out to be 65.8 °C.

With GCTTTTGCGAAAGCAAGC (((..(((....)))))), the folding enthalpy in data set [1] was -10.3 kcal/mol. In addition, the Tm in data set [2] turned out to be 35 °C.

Regarding GGCAGCGAAAGCTAAGCC ((((((....)))..))), the folding enthalpy in data set [1] is -25.2 kcal/mol. In addition, the Tm in data set [2] was found to be 55.6 °C.

Regarding GATCGTGGAGACGATC ((((((....)))))), in data set [1], the folding enthalpy was -42.4 kcal/mol. Besides, the Tm in data set [2] stood at 57.8 °C.

Consider GCAAGGGGAAACTCTTGC (((((.(....).))))), for which, in data set [1], the folding enthalpy is -45.3 kcal/mol. Moreover, the Tm in data set [2] came out at 50.1 °C.

With GTAATAGGAAACTGTTAC ((((.((....)).)))), the folding enthalpy in data set [1] was -24.9 kcal/mol. Also, the Tm in data set [2] came out at 36.4 °C.

GGTTTTGGAAACAAAACC (((((((....))))))): the folding enthalpy in data set [1] was -50.2 kcal/mol. Further, the Tm in data set [2] stood at 58.6 °C.

In the case of GCCTGGCGAAAGCAGGGC (((..((....))..))), the folding enthalpy in data set [1] was -26.7 kcal/mol. For the same sequence, the Tm in data set [2] came out at 65.6 °C.
